What is called viability is a read-out of living cells in per cent, often relative to untreated cells. Usually inhibition stands for the relative decrease from the control value, in per cent.

We go through eleven compounds from PubChem BioAssay.

Assay [1] can be described thus: reduced viability of SK-BR-3 breast cancer cells – cell-based, 24 h, human, pilot screen (AID 572).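 Note: compound exposure lasted between 18 and 24 h rather than exactly 24 h; 100% = carrier-treated control wells.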 The conditions noted are these: SK-BR-3 viability, CellTiter-Glo luminescence, at 10 µM, stronger effect = lower value. (In general: Cellular ATP, detected with luciferase, serves as a proxy for viable cell number.)
A short description of assay [2]: HUVEC growth inhibition – cell-based, human, primary screen (AID 575;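 active = viability at or below 30% in both replicate assays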;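 note: 100% = median of untreated cell wells with 0.1% DMSO on each plate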). The following applies: HUVEC proliferation, CellTiter-Glo luminescence, 72 h; at 10 µM; stronger effect = lower value. The essentials:
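system = HUVEC primary cells | amount = 1250 cells/well | buffer or medium = supplemented EBM, 2% fetal bovine serum | dosing = single-point 10 µM, DMSO 0.1% final | times = 72 h compound incubation | detection = CTG luminescence | read-out = % viability relative to median vehicle-well signal on each plate | control set = vehicle and MePR control wells | format = collagen-coated 384-well format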

A short description of assay [3]: H69AR cell proliferation blockers – human, duplicate replicates, primary screen (AID 580;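 active = viability at or under a set limit in both replicates, limit being median viability minus 3 SD, cut at about 48% in these data, passing the limit was not always enough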;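 note: 100% = mean luminescence of untreated wells and 0% = no signal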). The conditions noted are these: H69AR lung tumor cells viability, ATP luminescence, 72 h; at 10 µM; stronger effect = lower value.
A short description of assay [4]: MRP1 drug-resistance reversers in H69AR cells – cell-based, doxorubicin co-treatment, pilot screen (AID 601;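 active = viability loss from added drug above about 55%, and viability with drug at most 40%, in both replicates, limit read from the data, passing the limit was not always enough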). The conditions noted are these: CellTiter-Glo, 72 h, at 10 µM; for differential viability (reversal): stronger effect = higher value.
The nature of assay [5]: yeast transport mutant growth inhibition pilot in 384-well plates, post-Golgi transport modulator project (AID 636; in the data active = inhibition above about 31%). The conditions noted are these: absorbance 615 nm, about 18 h, stronger effect = higher value.
A short description of assay [6]: growth suppression of yeast trafficking mutant, preliminary HTS, modulators of trafficking downstream of Golgi apparatus project, 1536-format plate, OD 615 nm (AID 637; in the data active = inhibition above about 30%). The following applies: yeast transport mutant growth, absorbance 615 nm, 18 h; stronger effect = higher value.
[7] abbreviates: H69AR cells + 2 uM doxorubicin, measured here: viability with 2 uM doxorubicin, stronger effect = lower value.
The mark [8] stands for this setting: H69AR cells, compound alone cytotoxicity.

Active and inactive are the calls of the source.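 Rule for the calls, unless noted: active = viability at or below 10% of carrier control in both of two separate runs; inconclusive = viability at or below 10% in only one of the two runs; inactive = the rest.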

In the case of `Cc1cc(=O)n2[nH]c(-c3ccc(Cl)cc3)cc2n1`, the viability in assay [1] is 108% (inactive); in assay [2] it was 75.8% (inactive); in assay [3], 99.2% (inactive); in assay [4] (setting [7]), 90.7%; in assay [4] (setting [8]) it was 99.2%. Also, the differential viability (reversal) in assay [4] (H69AR cells + 2 uM doxorubicin) was 8.53% (inactive). Further, the inhibition was -4.66% (inactive) in assay [5] and 5.45% (inactive) in assay [6].

For the compound `O=C(CCCOc1ccccc1)N1CCN(c2ccccn2)CC1`, the viability in assay [1] was 99% (inactive); in assay [2], 97.7% (inactive); in assay [3] it was 104% (inactive); in assay [4] (setting [7]), 97.8%; in assay [4] (setting [8]), 104%. For the same compound, in assay [4] (H69AR cells + 2 uM doxorubicin), the differential viability (reversal) is 5.88% (inactive). The inhibition was -0.39% (inactive) in assay [5] and -5.74% (inactive) in assay [6].

Consider `COc1cccc(N2C(=O)N(c3ccccc3Cl)C3CS(=O)(=O)CC32)c1` (stereo not drawn), for which the viability in assay [1] was 93% (inactive); in assay [2], 106% (inactive); in assay [3] it was 98% (inactive); in assay [4] (setting [7]), 88.7%; in assay [4] (setting [8]) it was 98%. The differential viability (reversal) in assay [4] (H69AR cells + 2 uM doxorubicin) is 9.28% (inactive). In addition, the inhibition was -6.71% (inactive) in assay [5] and 3.45% (inactive) in assay [6].

As to `c1n[nH]c(SCCCCSc2ncn[nH]2)n1`, the viability is 101% (inactive) in assay [1]; 108% (inactive) in assay [2]; 108% (inactive) in assay [3]; 93.9% in assay [4] (setting [7]); 108% in assay [4] (setting [8]). Further, the differential viability (reversal) in assay [4] (H69AR cells + 2 uM doxorubicin) is 13.8% (inactive). Further, the inhibition was -6.71% (inactive) in assay [5] and 2.91% (inactive) in assay [6].

In the case of `CCc1nc(SCc2cc(Cl)ccc2OC)n[nH]1`, the viability is 99% (inactive) in assay [1]; 94.2% (inactive) in assay [2]; 94.7% (inactive) in assay [3]; 106% in assay [4] (setting [7]); 94.7% in assay [4] (setting [8]). In assay [4] (H69AR cells + 2 uM doxorubicin), the differential viability (reversal) is -11.5% (inactive). Moreover, the inhibition in assay [5] was -0.68% (inactive); in assay [6] it was -6.55% (inactive).

In the case of `COC(=O)c1[nH]c2ccc(C)cc2c1NC(=O)CN1CCC(C)CC1`, the viability in assay [1] is 101% (inactive); in assay [2], 94.5% (inactive); in assay [3], 92.5% (inactive); in assay [4] (setting [7]), 98.6%; in assay [4] (setting [8]), 92.5%. Also, the differential viability (reversal) in assay [4] (H69AR cells + 2 uM doxorubicin) is -6.15% (inactive). For the same compound, the inhibition in assay [5] was -4.27% (inactive); in assay [6], -2.73% (inactive).

For `COc1cc(NC(=O)c2cccs2)cc(OC)c1`, the viability is 72% (inactive) in assay [1]; 95.4% (inactive) in assay [2]; 97.7% (inactive) in assay [3]; 84% in assay [4] (setting [7]); 97.7% in assay [4] (setting [8]). Moreover, the differential viability (reversal) in assay [4] (H69AR cells + 2 uM doxorubicin) was 13.6% (inactive). The inhibition was -2.97% (inactive) in assay [5] and -8.18% (inactive) in assay [6].

For the compound `C1COC(NC(C2CC2)C2CC2)=N1`, the viability in assay [1] was 94% (inactive); in assay [2] it was 77.3% (inactive); in assay [3], 84.9% (inactive); in assay [4] (setting [7]), 79.6%; in assay [4] (setting [8]) it was 84.9%. Besides, the differential viability (reversal) in assay [4] (H69AR cells + 2 uM doxorubicin) is 5.27% (inactive). In addition, the values for the inhibition in assay [5] and in assay [6] were -1.3% (inactive) and -5.17% (inactive), respectively.

With `CCOC(=O)C1CCCN(C(=O)Cc2ccc(OC)c(OC)c2)C1` (stereo not drawn), the viability is 81% (inactive) in assay [1]; 99.5% (inactive) in assay [2]; 94.5% (inactive) in assay [3]; 91.8% in assay [4] (setting [7]); 94.5% in assay [4] (setting [8]). Besides, the differential viability (reversal) in assay [4] (H69AR cells + 2 uM doxorubicin) was 2.69% (inactive). The figures for the inhibition in assay [5] and in assay [6] were -6.85% (inactive) and 1.09% (inactive), respectively.

For the compound `CC(Cc1ccc(O)c(O)c1)C(C)Cc1ccc(O)c(O)c1` (stereo not drawn), the viability in assay [1] is 87% (inactive); in assay [2], 22.3% (active); in assay [3] it was 77.4% (inactive); in assay [4] (setting [7]), 79.1%; in assay [4] (setting [8]) it was 77.4%. The differential viability (reversal) in assay [4] (H69AR cells + 2 uM doxorubicin) was -1.66% (inactive). The results for the inhibition in assay [5] and in assay [6] were -5.45% (inactive) and -6.33% (inactive), respectively.

`CCNC(=O)CC1C(=O)N(c2ccccc2)C(=O)N1CCC(C)C` (stereo not drawn): the viability is 117% (inactive) in assay [1]; 95.9% (inactive) in assay [2]; 93.5% (inactive) in assay [3]; 79.6% in assay [4] (setting [7]); 93.5% in assay [4] (setting [8]). Further, in assay [4] (H69AR cells + 2 uM doxorubicin), the differential viability (reversal) is 13.9% (inactive). Further, the inhibition in assay [5] was -0.78% (inactive); in assay [6] it was -0.82% (inactive).
